In ChEMBL document CHEMBL4680104, “Structure-Based Optimization of Small-Molecule Inhibitors for the β-Catenin/B-Cell Lymphoma 9 Protein-Protein Interaction” (J Med Chem, 2018):
pIC50: −log10 of the molar value. Calls of active or inactive are those of the source. The calls are words filed in the database; no cut-off is given here.

Key:
SW480 [1] = experiment: Cytotoxicity in human SW480 cells assessed as reduction in cell viability incubated for 72 hrs by MTS assay; type: functional, cell-based; conditions: SW480, 72 h
How it was run: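 Cells seeded at 5 × 10^3 cells/well, kept overnight at 37 °C, then exposed to inhibitors at various concentrations for 72 h. Viability read with a freshly mixed PMS (0.92 mg/mL) : MTS (2 mg/mL) reagent at 1:19, incubated 3 h at 37 °C, A490 measured. […] Triplicate; mean ± SD.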

SW480 [2] = experiment: Cytotoxic activity in human SW480 cells at 50 to 100 uM incubated for 4 hrs by LDH release assay; type: cell-based; conditions: sw480, 4 h, dose 50-100 µM
How it was run: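 SW480 cells were seeded at 2 × 10^4 cells/well and kept overnight at 37 °C. They were then exposed to a range of inhibitor concentrations for 4 h. LDH in the culture supernatant was measured with a diagnostic kit by absorbance at 490 nm. Percent cytotoxicity was calculated from experimental release against maximum release, with background subtracted. Run in triplicate.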

[3] = molecular target: T1, beta-catenin-B-cell lymphoma 9 protein complex (Homo sapiens) (UniProt P35222+O00512); experiment: Inhibition of protein interaction between beta-catenin (unknown origin)/BCL9 in HEK293 cells transfected with beta-catenin assessed as reduction in Wnt/beta-catenin transactivation incubated for 24 hrs by Wnt-responsive FOP-Flash luciferase reporter assay; type: cell-based
How it was run: (§1)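 HEK293 cells were cotransfected using FuGENE6 with 45 ng TOPFlash or FOPFlash reporter, 135 ng pcDNA3.1-β-catenin and 20 ng pCMV-RL normalization reporter. After 24 h in DMEM with 10% FBS at 37 °C, inhibitors or DMSO were added for 24 h. Reporter activity was read with a dual luciferase system, normalized, and compared with DMSO-treated cells. Triplicate.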

[4] = molecular target: T1, beta-catenin-B-cell lymphoma 9 protein complex (Homo sapiens); experiment: Inhibition of protein interaction between beta-catenin (unknown origin)/BCL9 in human HEK293 cells transfected with beta-catenin assessed as reduction in Wnt/beta-catenin transactivation incubated for 24 hrs by Wnt-responsive FOP-Flash luciferase reporter assay
[5] = molecular target: T2, beta-catenin-B-cell lymphoma 9 protein complex (Homo sapiens, UniProt P35222); experiment: Inhibition of protein interaction between beta-catenin (unknown origin)/BCL9 in HEK293 cells transfected with beta-catenin assessed as reduction in Wnt/beta-catenin transactivation incubated for 24 hrs by Wnt-responsive TOP-Flash luciferase reporter assay; type: cell-based; how it was run: as §1
T2 sequence (P35222 whole entry): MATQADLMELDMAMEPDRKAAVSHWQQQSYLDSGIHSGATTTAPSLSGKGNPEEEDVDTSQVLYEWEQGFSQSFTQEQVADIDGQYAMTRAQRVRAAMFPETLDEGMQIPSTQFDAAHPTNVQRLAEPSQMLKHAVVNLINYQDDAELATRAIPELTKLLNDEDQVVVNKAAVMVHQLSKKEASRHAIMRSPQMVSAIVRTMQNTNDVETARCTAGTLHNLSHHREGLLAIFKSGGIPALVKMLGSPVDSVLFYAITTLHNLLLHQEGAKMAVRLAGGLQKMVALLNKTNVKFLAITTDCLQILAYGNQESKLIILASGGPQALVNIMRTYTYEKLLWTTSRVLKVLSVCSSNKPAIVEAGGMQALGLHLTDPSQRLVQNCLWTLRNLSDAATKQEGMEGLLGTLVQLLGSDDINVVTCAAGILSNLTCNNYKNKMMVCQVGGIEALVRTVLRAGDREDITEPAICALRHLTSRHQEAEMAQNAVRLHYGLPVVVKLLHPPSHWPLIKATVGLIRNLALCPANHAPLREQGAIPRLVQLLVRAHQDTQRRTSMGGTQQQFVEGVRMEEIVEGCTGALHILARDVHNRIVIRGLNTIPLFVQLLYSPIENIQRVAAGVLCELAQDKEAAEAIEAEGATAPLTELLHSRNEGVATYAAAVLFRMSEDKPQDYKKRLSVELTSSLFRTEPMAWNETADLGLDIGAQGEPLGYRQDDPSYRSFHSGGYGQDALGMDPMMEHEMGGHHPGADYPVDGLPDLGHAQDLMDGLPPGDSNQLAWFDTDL
T2 sequence (O00512 whole entry): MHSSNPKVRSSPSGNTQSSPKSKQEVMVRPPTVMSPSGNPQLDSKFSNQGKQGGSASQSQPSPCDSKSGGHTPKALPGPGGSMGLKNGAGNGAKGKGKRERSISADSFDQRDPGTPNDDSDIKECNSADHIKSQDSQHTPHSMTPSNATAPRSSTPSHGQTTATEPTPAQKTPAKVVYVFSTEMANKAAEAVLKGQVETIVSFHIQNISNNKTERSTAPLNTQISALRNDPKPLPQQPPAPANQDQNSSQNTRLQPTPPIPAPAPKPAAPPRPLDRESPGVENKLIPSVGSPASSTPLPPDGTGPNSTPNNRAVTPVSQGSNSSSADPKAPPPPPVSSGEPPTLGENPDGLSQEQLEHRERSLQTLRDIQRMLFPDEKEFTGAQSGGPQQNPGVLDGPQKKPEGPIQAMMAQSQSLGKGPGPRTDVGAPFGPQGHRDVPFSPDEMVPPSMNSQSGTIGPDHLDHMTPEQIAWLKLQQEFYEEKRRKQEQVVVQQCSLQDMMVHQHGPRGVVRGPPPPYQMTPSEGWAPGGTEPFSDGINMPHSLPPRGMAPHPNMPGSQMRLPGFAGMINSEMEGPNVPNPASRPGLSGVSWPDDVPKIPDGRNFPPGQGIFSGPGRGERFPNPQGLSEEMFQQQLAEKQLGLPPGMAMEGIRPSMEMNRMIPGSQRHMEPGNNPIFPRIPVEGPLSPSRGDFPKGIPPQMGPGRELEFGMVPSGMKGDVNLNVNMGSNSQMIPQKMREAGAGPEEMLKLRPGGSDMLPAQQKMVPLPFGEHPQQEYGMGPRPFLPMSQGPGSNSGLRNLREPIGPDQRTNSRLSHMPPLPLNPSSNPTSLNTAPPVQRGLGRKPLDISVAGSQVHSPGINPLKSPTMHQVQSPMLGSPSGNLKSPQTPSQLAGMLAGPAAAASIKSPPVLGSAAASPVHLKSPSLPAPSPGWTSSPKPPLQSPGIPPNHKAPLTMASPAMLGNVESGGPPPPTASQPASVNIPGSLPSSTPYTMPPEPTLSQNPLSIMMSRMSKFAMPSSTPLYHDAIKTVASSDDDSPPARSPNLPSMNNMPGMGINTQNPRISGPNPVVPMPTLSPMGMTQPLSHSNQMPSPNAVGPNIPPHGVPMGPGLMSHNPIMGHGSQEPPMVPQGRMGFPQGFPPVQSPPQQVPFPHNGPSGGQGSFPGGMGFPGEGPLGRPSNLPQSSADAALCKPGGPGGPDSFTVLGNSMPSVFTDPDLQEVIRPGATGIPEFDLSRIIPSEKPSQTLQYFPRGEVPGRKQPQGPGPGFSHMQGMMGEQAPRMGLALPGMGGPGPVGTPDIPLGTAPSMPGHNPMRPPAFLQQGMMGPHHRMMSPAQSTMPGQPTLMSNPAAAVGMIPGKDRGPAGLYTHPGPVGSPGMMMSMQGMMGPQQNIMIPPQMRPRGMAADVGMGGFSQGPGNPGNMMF

Structure (SMILES) | inhibition [3] | inhibition [4] | pIC50 [5] | pIC50 (SW480 [1]) | Activity (SW480 [2])
Cl.Cl.O=C(Nc1ccc(O[C@H]2CCNC2)c(-c2ccc(F)cc2)c1)c1cnc(O[C@H]2CCNC2)c(-c2ccc(F)c(F)c2)c1 | Active | Active | 4.66 | 5.52 | Toxic
Cl.Cl.O=C(Nc1ccc(O[C@H]2CCNC2)c(-c2ccc(F)cc2)c1)c1ccc(O[C@H]2CCNC2)c(C2CCC(C(F)(F)F)CC2)c1 (some centres not stated) | Active | Active | 5.00 | 5.44 | Toxic
Cl.Cl.O=C(Nc1ccc(O[C@H]2CCNC2)c(-c2ccc(F)cc2)c1)c1ccc(O[C@H]2CCNC2)c(-c2ccc(F)c(F)c2)c1 | Active | Active | 5.35 | – | Toxic
Cl.Cl.O=C(Nc1ccc(O[C@@H]2CCNC2)c(-c2cccc(-c3nn[nH]n3)c2)c1)c1ccc(O[C@H]2CCNC2)c(-c2ccc(F)c(F)c2)c1 | inactive | inactive | 4.60 | 4.39 | –

Further lines, with some results ahead:

inhibition [3] | inhibition [4] | pIC50 [5] | Structure (SMILES) | pIC50 (SW480 [1]) | Activity (SW480 [2])
Active | Active | – | Cc1cc(F)ccc1-c1cc(NC(=O)c2ccc(O[C@H]3CCNC3)c(-c3ccc(F)c(F)c3)c2)ccc1O[C@H]1CCNC1.Cl.Cl | 6.05 | Toxic
Active | Active | 5.00 | Cl.Cl.O=C(Nc1ccc(O[C@H]2CCNC2)c(-c2ccc(F)cc2)c1)c1ccc(O[C@H]2CCNC2)c(-c2ccc3cc(F)ccc3c2)c1 | 5.74 | Toxic
Active | Active | 5.21 | Cl.Cl.O=C(Nc1ccc(O[C@H]2CCNC2)c(-c2ccc(F)cc2)c1)c1ccc(O[C@H]2CCNC2)c(-c2ccc3ccsc3c2)c1 | 5.70 | Toxic
